Screening results from PubChem.
UBC13 inh – inhibitors of human UBC13 polyubiquitin chain formation | P61088 | TR-FRET | inhibition, % at 20 µM | hit rate 0.47% among 330,000 | AID 485273; in the data active = inhibition above about 45%, passing the limit was not always enough
UCH37 DUB inh – inhibitors of human deubiquitinating enzyme UCH37; purified proteasome/UCH37, Ub-AMC cleavage fluorescence; inhibition, % (concentration not given with the values); hit rate 0.33% among 330,000; AID 588478;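 active = mean inhibition over replicate wells above about 20%, limit read from the data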
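Test system – human UCH37 enzyme supplied as purified proteasome complex · Incubation – 30 min preincubation with enzyme, 25 min cleavage at room temperature · Detection – AMC fluorescence from Ub-AMC cleavage, excitation 355 nm, emission 460 nm · Benchmarks – no-proteasome wells (full inhibition) and compound-free wells (no inhibition)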
PREPL inh – human PREPL enzyme inhibition; inhibition, % at 5.96 µM; recombinant PREPL, fluorescence polarization activity-based probe; hit rate 0.68% among 320,000; AID 2751
Apaf-1 inh – blocks human Apaf-1 apoptosome activity | O14727 | reconstituted apoptosome caspase-3 activity, DEVD-Rh110 fluorescence | inhibition, % at 20 µM | hit rate 0.71% among 330,000 | AID 489030; active = inhibition of at least 40% at 20 µM
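Material: reconstituted apoptosome with Apaf-1, cytochrome c, caspase-9, procaspase-3, dATP; medium: pH 7.5 Hepes buffer with CHAPS, BSA, DTT; also added: cytochrome c and DEVD-Rh110 substrate; timing: 30 min plus 50 min, RT; signal: Rh110 fluorescence intensity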
PREPL confirm – human PREPL inhibition, confirmation | hit rate 67% among 2,000 | shares compounds with PREPL inh | inhibition, % at 5.96 µM | recombinant PREPL, fluorescence polarization activity probe
Of the large screens only hits and unclear results are named; the others gave an inactive call (follow-up assays come after a bar, where shown). Shown are actives, neighbours in structure and some others; about 1.5% of the full set was active somewhere. Rule as the data show it, unless noted: active = inhibition above about 43%; inactive = the rest.

COc1ccc(C=NNC(=O)Cn2nc([N+](=O)[O-])cc2C)c(OC)c1OC	none (no result: UBC13 inh, PREPL inh, Apaf-1 inh)
CCCC(=O)N1CCN(c2ccc(NC(=O)c3cc4ccccc4o3)cc2Cl)CC1	PREPL inh 45.0 | PREPL confirm inactive
O=C(C[C@H]1C/C=C\CC[C@@H](Cc2ccc(F)cc2)C(=O)OC[C@H]2CCCN2C1=O)N[C@@H](CO)Cc1ccccc1	PREPL inh 53 | PREPL confirm 54
CC(=O)N1CCN(c2ccc(NC(=O)COc3ccc(Cl)cc3Cl)cc2)CC1	PREPL inh 52.7 | PREPL confirm 53.8
O=C(Nc1ccc2c(c1)CCC2)C1CCN(c2c3c(nc4ncnn24)CCC3)CC1	PREPL inh 46 | PREPL confirm inactive
Cc1ccc(Cl)cc1NC(=O)C[n+]1ccc(Cc2ccc([N+](=O)[O-])cc2)cc1	PREPL inh 67 | PREPL confirm inactive
C(=N\Nc1nc2ccccc2[nH]1)/c1c[nH]c2ccccc12	PREPL inh 49 (no result: UCH37 DUB inh) | PREPL confirm 54
COc1ccc(C[C@H]2CN3C(=NC[C@@H]3C)N2CCNC(=O)CCC2CCCCC2)cc1	none
O=C(Cc1ccccc1)Nc1cccc(N2CCCC2)c1	PREPL inh 51 | PREPL confirm inactive
COc1ccc(NC(=O)N2CCN(c3ccc([N+](=O)[O-])cc3)CC2)cc1OC	PREPL inh 46 | PREPL confirm 56
CN(C)S(=O)(=O)c1cccc(-c2csc(=Nc3ccccc3)n2CCCN2CCOCC2)c1	PREPL inh 56 | PREPL confirm 55
CC(=NNc1ccc([N+](=O)[O-])cc1)c1ccc(N)cc1	none (no result: UBC13 inh, PREPL inh, Apaf-1 inh)
O=C(NN=Cc1ccc(N2CCOCC2)cc1)C1COc2ccccc2O1 (stereo not drawn)	none (no result: UBC13 inh, PREPL inh, Apaf-1 inh)
C=C(C)CNC(=S)Nc1cccc2cnccc12	none
N#Cc1c(N)nc2c3c(sc(=N)c2c1N)NC(=O)CC3c1ccccc1 (stereo not drawn)	PREPL inh 50.4 | PREPL confirm inactive
C=CCn1c(=C2C(=O)NN=C2C)sc(=C2Sc3ccccc3N2CC)c1=O	none (no result: UBC13 inh, PREPL inh, Apaf-1 inh)
Oc1cccc(NC(=S)N=Nc2c(O)[nH]c3ccccc23)c1	UBC13 inh inconclusive
O=C(Cc1cccc2ccccc12)Nc1nnc(-c2cccc([N+](=O)[O-])c2)s1	PREPL inh 46 | PREPL confirm inactive
O=C1CC(CSc2ccc(Cl)cc2)=NN1	none
COc1cc(C(C(=O)NC2CCCC2)N(Cc2ccco2)C(=O)c2snc(C(N)=O)c2N)cc(OC)c1OC (stereo not drawn)	none
C/C(=N\Nc1ccc([N+](=O)[O-])cc1)c1cccc(N)c1	PREPL inh 54.5 (no result: UCH37 DUB inh) | PREPL confirm 45.8
O=C(COC(=O)CCc1c[nH]c2ccccc12)Nc1cc([N+](=O)[O-])ccc1Cl	PREPL inh 46 | PREPL confirm inactive
CC(=NNC(=O)c1ccc(F)cc1)c1cccc(NC(=O)c2ccco2)c1	none (no result: UBC13 inh, PREPL inh, Apaf-1 inh)
CC(=NNC(=O)c1ccc(N(C)C)cc1)c1ccc(C)cc1C	none (no result: UBC13 inh, PREPL inh, Apaf-1 inh)
COc1ccc(-c2cn(Cc3ccc(C(N)=O)cc3)c(CCN)n2)cc1	PREPL inh 46 | PREPL confirm inactive
O=c1cc(-c2ccc(O)cc2)oc2c(-c3c(O)cc(O)c4c(=O)cc(-c5ccc(O)cc5)oc34)c(O)cc(O)c12	PREPL inh 50.6 | PREPL confirm inactive
O=C(C[C@@H]1C/C=C\CC[C@@H](Cc2ccc(F)cc2)C(=O)OC[C@@H]2CCCN2C1=O)N[C@H](CO)Cc1ccccc1	none (no result: UCH37 DUB inh)
O=Cc1ccccc1OCCOc1ccc([N+](=O)[O-])cc1	PREPL inh 43.1 | PREPL confirm inactive
CCOc1ccccc1NC(=O)C(=O)C=C(O)c1cc(OC)ccc1OC	none (no result: UBC13 inh, PREPL inh, Apaf-1 inh)
C=C1c2cccc(O)c2C(O)=C2C(=O)[C@]3(O)C(O)=C(C(N)=O)C(=O)[C@@H](N(C)C)[C@@H]3[C@@H](O)[C@H]12	PREPL inh 79.6 | PREPL confirm inactive
O=C(CCc1ccccc1)Nc1ccc(N2CCCCC2)cc1	none
CCOc1ccc(C=Nn2c(COc3ccccc3)n[nH]c2=S)cc1OC	none (no result: UBC13 inh, PREPL inh, Apaf-1 inh)
O=c1cc(Br)c(O)c(Br)cc1Br	none (no result: UBC13 inh, PREPL inh, Apaf-1 inh)
C[C@H](CO)N1C[C@H](C)[C@@H](CN(C)C(=O)Nc2ccc(C(F)(F)F)cc2)Oc2ccc(NS(=O)(=O)c3ccc(F)cc3)cc2C1=O	PREPL inh 46.2 | PREPL confirm inactive
O=C(Cc1cccs1)NN=C/C=C/c1ccccc1	none (no result: UBC13 inh, PREPL inh, Apaf-1 inh)
CCC(=NNC(=O)c1ccc(CN(C)S(=O)(=O)c2ccc(C)cc2)cc1)c1ccc(OC(F)F)cc1	none (no result: UBC13 inh, PREPL inh, Apaf-1 inh)
O=C(C[n+]1ccc(Cc2ccccc2)cc1)Nc1ccc([N+](=O)[O-])cc1Cl	PREPL inh 56 (no result: UCH37 DUB inh) | PREPL confirm inactive
Cc1ccc(C2(C)NC(=O)N(CC(=O)N(c3ccccc3)C3CCS(=O)(=O)C3)C2=O)cc1 (stereo not drawn)	PREPL inh 51.0 | PREPL confirm inactive
COCCN1CCCC(CNCc2cn(C)nc2-c2ccc(Oc3ccccc3)cc2)C1 (stereo not drawn)	PREPL inh 43 | PREPL confirm inactive
Cc1cccc(OCC(=O)Nc2ccc(N3CCN(C(=O)c4ccccc4)CC3)cc2)c1	PREPL inh 55.0 | PREPL confirm 58.0
COc1ccc(-c2oc3ncn(CCN4CCOCC4)c(=N)c3c2-c2ccc(OC)cc2)cc1	PREPL inh 48 | PREPL confirm inactive
COc1cc(C=NNC(=O)COc2cccc(F)c2)ccc1OS(=O)(=O)c1ccc(C)cc1	none (no result: UBC13 inh, PREPL inh, Apaf-1 inh)
CC12CCC(=O)N1C(C(=O)Nc1ccccc1N1CCCC1)CS2 (stereo not drawn)	none (no result: UBC13 inh, PREPL inh, Apaf-1 inh)
CCN1CCN(c2ccc(NC(=O)COc3ccc(Cl)cc3C)cc2)CC1	PREPL inh 43.5 | PREPL confirm 53.0
COc1ccc(/C=C/C(=O)NCC(=O)NN=Cc2cc(Br)ccc2OC)cc1	none (no result: UBC13 inh, PREPL inh, Apaf-1 inh)
CCN(CC)CCC(c1cc(OC)c(OC)c(OC)c1)c1c(O)cc(OC)cc1OC (stereo not drawn)	PREPL inh 45 | PREPL confirm 47
O=C(O)c1cccc(NN=Cc2cccc3ccccc23)c1	none (no result: UBC13 inh, PREPL inh, Apaf-1 inh)
O=C(C[C@H]1C/C=C\CC[C@H](Cc2ccc(F)cc2)C(=O)OC[C@H]2CCCN2C1=O)N[C@@H](CO)Cc1ccccc1	PREPL inh 61 | PREPL confirm 53
COc1ccccc1C=NNC(=O)c1[nH]c(C)c(C(=O)NN=Cc2ccccc2OC)c1C	none (no result: UBC13 inh, PREPL inh, Apaf-1 inh)
O=C(c1ccc(CNc2c(N3CCCC3)c(=O)c2=O)cc1)N1CC=C(c2ccccc2)CC1	PREPL inh 43 (no result: UCH37 DUB inh) | PREPL confirm inactive
COc1ccc(OC)c(-c2nc(C(=O)NC3CCN(Cc4ccccc4)CC3)cc3c2[nH]c2ccccc23)c1	none
Cc1ccc(S(=O)(=O)Nc2ccc3c(c2)C(=O)N([C@H](C)CO)C[C@H](C)[C@@H](CN(C)C(=O)Nc2ccc(C(F)(F)F)cc2)O3)cc1	PREPL inh 45.4 | PREPL confirm inactive
Cc1cccc2cc(-c3ccccc3)c(-c3ccccc3)c[n+]12	PREPL inh 57.9 (no result: UBC13 inh, Apaf-1 inh) | PREPL confirm 45.6
CC(=NNC(=O)CNC(=O)c1cccs1)c1ccc(Cl)cc1	none (no result: UBC13 inh, PREPL inh, Apaf-1 inh)
O=C(COc1ccccc1Cl)Nc1ccc(N2CCN(C(=O)c3ccccc3)CC2)cc1	PREPL inh 63.8 | PREPL confirm 61.5
Cc1cc(C(=O)NN=Cc2c(C)n(C)c3ccccc23)n[nH]1	none (no result: UBC13 inh, PREPL inh, Apaf-1 inh)
CCN1CCN(c2ccc(NC(=O)COc3ccccc3Cl)cc2)CC1	PREPL inh 47.4 | PREPL confirm inactive
